Reference: ChEMBL document CHEMBL1147003, “Anti-Plasmodium activity of imidazole-dioxolane compounds” (Bioorg Med Chem Lett, 2006)

What was measured:
CHO [1] = assay: Cytotoxicity against CHO cell line; type: functional, cell-based, Cricetulus griseus
Method in brief: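 CHO cells in RPMI-1640 with 10% FBS, 25 mM HEPES and gentamicin, grown to 50% confluency before compounds added in DMSO. Viability after 24 h by MTT (1 mg/mL), 30 min further incubation, medium removed, DMSO added, absorbance at 540 nm. Run in quadruplicate. IC50 by non-linear regression.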

Plasmodium falciparum = assay: Antimalarial activity against Plasmodium falciparum; type: functional, organism-based
Method in brief: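 pLDH read-out of P. falciparum growth. Compounds in DMSO (10 mg/mL) serially diluted twofold in duplicate. Non-synchronous culture added at 5% hematocrit, 2% parasitemia. Incubated 72 h at 37 °C under 95% N2/3% CO2/2% O2. Sample of resuspended wells mixed with pLDH assay mixture, absorbance at 540 nm after 1 h. IC50 from non-linear regression, mean ± SD of four independent assays.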

CHO [2] = assay: Selectivity index as IC50 CHO/IC50 Plasmodium falciparum; type: functional

| SMILES | IC50 (Plasmodium falciparum; Plasmodium falciparum) [µM] | IC50 (Plasmodium falciparum) [µM] | IC50 (CHO [1]; Cricetulus griseus, CHO) [µM] | Ratio IC50 (CHO [2]) | IC50 (CHO [1]; cho) [µM] |
| --- | --- | --- | --- | --- | --- |
| C[C@@H]1CO[C@@](CCc2ccccc2)(Cn2ccnc2)O1.Cl | 0.34 |  | 668 | 2226.7 |  |
| CCC(COC(C)=O)n1ccnc1 (stereo unspecified) | 8.3 |  | 1850 | 222.7 |  |
| Cc1ccc(S(=O)(=O)OC[C@@H]2CO[C@](CCc3ccc(Cl)cc3)(Cn3ccnc3)O2)cc1 |  | 1.2 |  | 3.2 | 3.8 |
| Cc1ccc(S(=O)(=O)OC[C@@H]2CO[C@@](CCc3ccc(Cl)cc3)(Cn3ccnc3)O2)cc1 | 2.9 |  | 8 | 2.8 |  |
| Cc1ccc(S(=O)(=O)OC[C@H]2CO[C@](CCc3ccc(Cl)cc3)(Cn3ccnc3)O2)cc1 | 2.8 |  | 13 | 4.6 |  |
| Cc1ccc(S(=O)(=O)OC[C@H]2CO[C@@](CCc3ccc(Cl)cc3)(Cn3ccnc3)O2)cc1 | 1.9 |  | 5.7 | 3 |  |
| COc1ccc(CCC(O)Cn2ccnc2)cc1.Cl (stereo unspecified) | 38 |  | 116 | 3.1 |  |
| C[C@H]1CO[C@@](CCc2ccc(Cl)cc2)(Cn2ccnc2)O1.Cl | 4.1 |  | 39 | 9.5 |  |
| C[C@H]1CO[C@](CCc2ccc(Cl)cc2)(Cn2ccnc2)O1.Cl | 18 |  | 82 | 4.6 |  |
| C[C@@H]1CO[C@@](CCc2ccc(Cl)cc2)(Cn2ccnc2)O1.Cl | 7 |  | 51 | 7.3 |  |
| Cl.Clc1ccc(CCC2(Cn3ccnc3)SCCS2)cc1 | 2.3 |  | 25 | 10.9 |  |
| Cl.OC(CCc1ccc(Cl)cc1)Cn1ccnc1 (stereo unspecified) | 70 |  | 314 | 4.5 |  |
| Cc1ccc(S(=O)(=O)OC[C@@H]2CO[C@](CCc3ccc(Cl)cc3)(Cn3ccnc3)O2)cc1.Cl |  | 0.67 |  | 10.4 | 7 |
| Cl.Clc1ccc(CCC2(Cn3ccnc3)OCCO2)cc1 | 9 |  | 84 | 9.3 |  |
| C[C@@H]1CO[C@](CCc2ccc(Cl)cc2)(Cn2ccnc2)O1.Cl | 23 |  | 102 | 4.4 |  |
| Cl.O=C(CCc1ccc(Cl)cc1)Cn1ccnc1 | 25 |  | 168 | 6.7 |  |
| Cl.Fc1ccc(COC(CCc2ccc(Cl)cc2)Cn2ccnc2)cc1 (stereo unspecified) | 0.8 |  | 5.3 | 6.6 |  |

Further lines, with some results ahead:

| IC50 (Plasmodium falciparum; Plasmodium falciparum) [µM] | IC50 (Plasmodium falciparum) [µM] | SMILES | IC50 (CHO [1]; Cricetulus griseus, CHO) [µM] | Ratio IC50 (CHO [2]) | IC50 (CHO [1]; cho) [µM] |
| --- | --- | --- | --- | --- | --- |
| 0.06 |  | Oc1ccc(SC[C@@H]2CO[C@@](CCc3ccc(Cl)cc3)(Cn3ccnc3)O2)cc1 | 10.9 | 181.6 |  |
| 2.1 |  | CSC[C@@H]1CO[C@@](CCc2ccc(Cl)cc2)(Cn2ccnc2)O1.Cl | 9.3 | 4.7 |  |
| 20 |  | Cl.FC[C@@H]1CO[C@@](CCc2ccc(Cl)cc2)(Cn2ccnc2)O1 | 24 | 1.2 |  |
| 1.3 |  | Cl.Cl.Nc1ccc(OC[C@@H]2CO[C@@](CCc3ccc(Cl)cc3)(Cn3ccnc3)O2)cc1 | 14 | 10.8 |  |
| 1.1 |  | Cl.Oc1ccc(OC[C@@H]2CO[C@@](CCc3ccc(Cl)cc3)(Cn3ccnc3)O2)cc1 | 0.9 | 0.8 |  |
| 3.5 |  | COc1ccc(SC[C@@H]2CO[C@@](CCc3ccc(Cl)cc3)(Cn3ccnc3)O2)cc1.Cl | 3.7 | 1.1 |  |
| 2.5 |  | Cl.Clc1ccc(CC[C@@]2(Cn3ccnc3)OC[C@@H](CSc3ccc(Cl)cc3)O2)cc1 | 3.3 | 1.3 |  |
| 9 |  | Cl.OC[C@@H]1CO[C@@](CCc2ccc(Cl)cc2)(Cn2ccnc2)O1 | 227 | 25.2 |  |
| 3.3 |  | Cl.Clc1ccc(CC[C@@]2(Cn3ccnc3)OC[C@@H](CSc3ccccc3)O2)cc1 | 7 | 2.1 |  |
| 0.9 |  | Cl.Clc1ccc(CC[C@@]2(Cn3ccnc3)OC[C@@H](CSc3ccc(Br)cc3)O2)cc1 | 12 | 13.3 |  |
| 0.8 |  | COc1ccc(OC[C@@H]2CO[C@](CCc3ccc(Cl)cc3)(Cn3ccnc3)O2)cc1.Cl | 15 | 18.8 |  |
| 1.2 |  | Cl.Clc1ccc(CC[C@]2(Cn3ccnc3)OC[C@@H](CSc3ccc4ccccc4c3)O2)cc1 | 9 | 7.5 |  |
| 3.3 |  | Cl.Nc1ccccc1SC[C@H]1CO[C@](CCc2ccc(Cl)cc2)(Cn2ccnc2)O1 | 6.6 | 2 |  |
| 1.3 |  | Cl.Nc1ccc(SC[C@@H]2CO[C@@](CCc3ccc(Cl)cc3)(Cn3ccnc3)O2)cc1 | 374 | 287.7 |  |
| 2.7 |  | Cl.Cl.Nc1ccc(SC[C@H]2CO[C@@](CCc3ccc(Cl)cc3)(Cn3ccnc3)O2)cc1 | 6 | 2.2 |  |
| 4.9 |  | Cl.Cl.Clc1ccc(CC[C@@]2(Cn3ccnc3)OC[C@@H](CSc3ccncc3)O2)cc1 | 27 | 5.5 |  |
| 3 |  | Cl.Nc1ccc(SC[C@H]2CO[C@](CCc3ccc(Cl)cc3)(Cn3ccnc3)O2)cc1 | 254 | 84.7 |  |
| 0.6 |  | Cl.Cl.Nc1ccccc1SC[C@@H]1CO[C@](CCc2ccc(Cl)cc2)(Cn2ccnc2)O1 | 6 | 10 |  |
| 0.3 |  | Cl.Cl.Nc1cccc(SC[C@@H]2CO[C@](CCc3ccc(Cl)cc3)(Cn3ccnc3)O2)c1 | 18 | 60 |  |
| 2 |  | Cl.Nc1cccc(SC[C@@H]2CO[C@@](CCc3ccc(Cl)cc3)(Cn3ccnc3)O2)c1 | 10 | 5 |  |
| 3.9 |  | Cl.Cl.Nc1ccccc1SC[C@@H]1CO[C@@](CCc2ccc(Cl)cc2)(Cn2ccnc2)O1 | 16 | 4.1 |  |
| 2.5 |  | Cl.Nc1cccc(SC[C@H]2CO[C@](CCc3ccc(Cl)cc3)(Cn3ccnc3)O2)c1 | 9.2 | 3.7 |  |
| 1.2 |  | Cl.Cl.Nc1cccc(SC[C@H]2CO[C@@](CCc3ccc(Cl)cc3)(Cn3ccnc3)O2)c1 | 9 | 7.5 |  |
| 2.3 |  | Cl.Cl.Nc1ccccc1SC[C@H]1CO[C@@](CCc2ccc(Cl)cc2)(Cn2ccnc2)O1 | 11 | 4.8 |  |
| 0.8 |  | Cl.Cl.Nc1ccc(SC[C@@H]2CO[C@](CCc3ccc(Cl)cc3)(Cn3ccnc3)O2)cc1 [AZALANSTAT DIHYDROCHLORIDE] | 13 | 16.3 |  |
